Blank lines part the entries; values can stand above or below the compound they belong to.
Experiments:
PD-L1 = conditions: ligand in PDB 5N2F; cited from earlier work
human PD-L1 = conditions: binds human PD-L1; previously published; cited from earlier work
PD-1–PD-L1 interaction = PD-1–PD-L1 interaction (Homo sapiens, UniProt Q9NZQ7); assay: PD-1–PD-L1 TR-FRET assay; assay type: binding
In short: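 Test compound (from 5 mM DMSO stock, diluted in PBS) was preincubated 10 min with biotin-PD-L1 (added at 11 μg/mL) at room temperature in the dark. Eu-PD-1 (0.8 μg/mL) plus acceptor dye was then added for 1.5 h. Single doses were 5 and 25 μM final; dose-response used a 5:1 serial dilution. The 665/620 nm ratio (excitation 337 nm) was normalised to controls with and without PD-L1, in triplicate. IC50 came from nonlinear regression.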

[1] = tested in clinical trials but discontinued; cited from earlier work
[2] = tested on: LS 180 colorectal adenocarcinoma cells bearing the K-Ras G12D mutation; assay: MTT cell toxicity assay in LS 180 cells; assay type: cell-based; conditions: 48 h
In short: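 LS 180 cells were grown in DMEM with 10% FBS at 37 °C and 5% CO2, then seeded at 5000 cells/well in DMEM with 5% FBS and left to attach for 24 h. Test compound was added at 10, 4, 1.6 or 0.64 μM final, with 0.2% DMSO, in sextuplicate, for 48 h. MTT (0.35 mg/mL final) was added for 4 h, then DMF/SDS/HCl/acetic acid stop solution overnight at room temperature. A570 was read as % survival versus no compound.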

PD-1–PD-L1 interaction, sequence (Q9NZQ7 19-238 limits assumed): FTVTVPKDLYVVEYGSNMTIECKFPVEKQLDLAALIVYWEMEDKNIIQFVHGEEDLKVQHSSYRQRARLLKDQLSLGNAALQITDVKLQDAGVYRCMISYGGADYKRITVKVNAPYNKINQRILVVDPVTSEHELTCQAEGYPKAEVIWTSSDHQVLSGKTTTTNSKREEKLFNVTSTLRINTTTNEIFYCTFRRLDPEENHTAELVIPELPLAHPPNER

Compound: Cc1c(COc2cc(F)c(CNC[C@@H](O)CC(=O)O)cc2F)cccc1-c1ccc2c(c1)OCCO2 [BMS-200]
- IC50 (PD-L1): 3.1 nM

- IC50 (PD-1–PD-L1 interaction): 5.6 nM
- activity at 5 μM (in words) (PD-1–PD-L1 interaction; 5 μM): complete loss of activity
Compound: Cc1c(Nc2nccc3cc(CN4CC[C@@H](O)C4)cnc23)cccc1-c1cccc(-c2nc3cc(CN4CC[C@@H](C(=O)O)C4)cc(C#N)c3o2)c1C [INCB086550]
- IC50 (human PD-L1): 3.1 nM
- toxicity in clinical trials (in words) [1]: high toxicity

Compound: C#Cc1c(F)ccc2cc(O)cc(-c3ncc4c(N5CC6CCC(C5)N6)nc(OC[C@@]56CCCN5C[C@H](F)C6)nc4c3F)c12 [MRTX1133]
- GI50 [2]: submicromolar
